# Screens (PubChem)
# An excerpt weighted towards active compounds, which were near 1.6% of everything screened.
# TCR CD3 inh – human TCR-CD3 binding inhibition; AID 651800; hit rate 0.37% among 360,000; inhibition, % at 9.4 µM; TAMRA-labeled TCR probe fluorescence, biochemical; in the data active means inhibition above about 19%;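 further: recombinant mutant TCR 2C K166C tagged with TAMRA read by polarization; 0% = receptor in buffer alone and 100% = receptor with positive control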
# RBBP9 inhibitor – inhibitors of human serine hydrolase RBBP9. O75884. recombinant RBBP9, FP-Rh probe fluorescence polarization. inhibition, % at 7.94 µM. hit rate 0.2% among 220,000. AID 1515;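 active means inhibition above the campaign mean of all tested compounds plus 3 SD, cut at about 14% in these data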;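 further: plate controls were DMSO wells with RBBP9 for no effect and wells lacking RBBP9 protein for full effect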
#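 Controls: DMSO-treated enzyme wells and wells lacking RBBP9 | Material: RBBP9 protein | Technique: Fluorescence polarization | Replication: Single well per compound, no replicates | Buffer or medium: Tris-NaCl-Pluronic buffer, pH 8.0 | Timing: 30 min compound preincubation, 45 min probe labeling, 25 °C | Read-out basis: Percent inhibition from mP, scaled between DMSO and no-protein wells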
# eIF4H FP inh – inhibitors of RNA binding by human eIF4H. Q15056. inhibition, % at 35 µM. hit rate 0.94% among 290,000. eIF4H fluorescence polarization binding assay;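 further: calls also rest on retests at 20 µM and on dose response follow-up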
# PABP FP inh – blocks human PABP binding to poly(A) RNA; hit rate 1% among 290,000; AID 2014; calls only at 35 µM; P11940; fluorescence polarization;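 further: calls also rest on retests at 20 µM and on dose response follow-up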
# Target sequence (P11940 whole entry, looked up): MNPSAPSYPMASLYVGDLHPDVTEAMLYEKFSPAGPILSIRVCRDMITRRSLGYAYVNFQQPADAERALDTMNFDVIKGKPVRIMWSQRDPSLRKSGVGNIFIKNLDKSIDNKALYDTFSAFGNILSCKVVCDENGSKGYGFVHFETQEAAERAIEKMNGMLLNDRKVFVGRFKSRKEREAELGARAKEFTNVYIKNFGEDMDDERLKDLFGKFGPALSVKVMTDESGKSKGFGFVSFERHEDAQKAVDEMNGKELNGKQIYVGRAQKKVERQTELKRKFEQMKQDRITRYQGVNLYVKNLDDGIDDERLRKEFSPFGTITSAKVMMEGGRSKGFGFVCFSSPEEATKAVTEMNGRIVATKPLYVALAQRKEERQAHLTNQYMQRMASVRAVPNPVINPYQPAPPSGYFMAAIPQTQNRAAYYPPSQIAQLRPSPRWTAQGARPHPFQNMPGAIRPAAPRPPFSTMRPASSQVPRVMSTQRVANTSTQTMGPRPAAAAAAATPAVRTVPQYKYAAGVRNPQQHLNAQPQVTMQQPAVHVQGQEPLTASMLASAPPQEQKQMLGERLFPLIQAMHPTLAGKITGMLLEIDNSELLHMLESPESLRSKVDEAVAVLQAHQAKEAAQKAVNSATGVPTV
# PABP1 MLLE inh – inhibitors of microRNA-mediated deadenylation, human PABP1 MLLE binding; inhibition, % at 20 µM; GST-MLLE / FITC-PAM2 fluorescence polarization; AID 588489; hit rate 0.36% among 360,000; P11940; in the data active means inhibition above about 35%, passing the limit was not always enough;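 further: plate controls were DMSO wells with GST-MLLE for no effect and wells lacking GST-MLLE protein for full effect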
# * marks the source's active call; other numbers are inactive results; i = inactive; u = inconclusive; x = not tested or not shown; + = active, no number. Unless noted, how the calls were made is not given here.
SMILES,TCR CD3 inh,RBBP9 inhibitor,eIF4H FP inh,PABP FP inh,PABP1 MLLE inh
CCOc1ccc(C(=O)NCC(c2cccs2)N(C)C)cc1OCC (stereo not given),11,-2,87*,i,0
O=C(CCCN1C(=O)/C(=C/c2ccccc2)SC1=S)Nc1ccc(C(=O)O)c(O)c1,7,x,1,i,16
COc1ccc(N2C(=O)c3n[nH]c(C)c3C2c2cccc(C(F)(F)F)c2)cc1 (stereo not given),-4,x,x,x,x
CC(C)SCC(=O)Nc1ncc2c(n1)-c1ccccc1CC2,2,-3,76*,i,-33
CC(/C=N/n1c(-c2cc(C)[nH]n2)n[nH]c1=S)=C\c1ccccc1,6,4,+,+,-30
Cc1ccc(N2C(=O)CC(SCC(=O)Nc3ccc(S(N)(=O)=O)cc3)C2=O)cc1 (stereo not given),9,-13,1,i,42*
C/C(=C\c1cc2ccccc2o1)C1Nc2cccc3cccc(c23)N1,0,x,x,x,-14
CC(=O)Nc1sc(N/N=C/c2ccccc2)nc1-c1ccc(C)cc1,-1,-8,-9,i,-57
CCOC(=O)c1c(-c2ccc(C)o2)csc1NC(=S)NC(=O)c1ccc(F)cc1,7,-12,6,i,46*
CCc1ccccc1OCC(=O)N(CC)CC(=O)NCc1ccc(F)cc1,-9,-1,+,+,-2
CCOC(=O)Cc1csc(NC(=O)c2sc3nc4ccc(CC)cc4cc3c2N)n1,8,-8,-2,i,-18
COC(=O)C1=C(C)N(Cc2cccc(C(F)(F)F)c2)C(=NCc2ccc(C(F)(F)F)cc2)NC1c1ccccc1C(F)(F)F (stereo not given),6,x,x,x,x
COC1=C(c2ccccc2)C(=O)c2ccccc2C1=O,-2,-6,1,i,49*
COc1ccccc1CNC(=O)COC(=O)c1cc(-c2ccco2)nc2ccccc12,10,0,90*,+,-12
CCOC(=O)CSc1nc2ccsc2c(=O)[nH]1,1,-2,86,+,-11
Fc1ccc(F)c(C2=NNC(=NCC3CCCO3)SC2)c1 (stereo not given),6,-7,-13,i,64*
C/C(O)=c1/c(=O)nc2cccc3c2=c1c1ccccc1c3=O,9,x,u,u,47*
C=CCN=C1NC(c2cccc(Cl)c2)C(C(=O)OC)=C(C)N1Cc1cccc(C(F)(F)F)c1 (stereo not given),-1,x,x,x,x
COc1cccc(-c2cc(CNC(=O)[C@H]3O[C@@H](n4cnc(C(N)=O)n4)[C@H](O)[C@@H]3O)no2)c1,-1,x,x,x,x
CN(C)Cc1c(C(C)(C)O)[nH]c2cc(C(F)(F)F)ccc12,-7,x,x,x,x
Cc1nc2ccccc2c(=O)n1/N=C/c1ccc2ccccc2c1O,x,3,6,i,-21
O=C(CN1C(=O)S/C(=C\c2ccc(-c3cc(C(=O)O)ccc3Cl)o2)C1=O)Nc1ccc2c(c1)OCO2,12,x,68*,+,6
O=C(Nc1ccc(S(=O)(=O)Nc2nccs2)cc1)c1ccc(=O)[nH]c1,18,-5,73,+,-46
CCOC(=O)C1CSCCS(=O)(=O)N1Cc1ccccc1C (stereo not given),-6,x,x,x,x
CSc1nsc(NN)n1,-3,x,x,x,42*
SMILES,TCR CD3 inh,RBBP9 inhibitor,eIF4H FP inh,PABP FP inh,PABP1 MLLE inh
COCCN=c1scc(-c2ccc3c(c2)NC(=O)CO3)n1/N=C(\C)c1ccc(O)cc1,3,-2,87,+,-14
COc1cccc([C@@H](NC(=O)C(F)(F)F)[C@@H]2CCCC=C2c2ccccc2)c1,3,x,x,x,x
Nc1ccc2c(c1Cl)C(=O)c1ccc(N)c(Cl)c1C2=O,10,-6,109*,+,28
O=C(CSc1nc(O)c(Cc2ccccc2)c(=O)[nH]1)c1ccccc1,4,-8,5,i,41*
O=C1C(=Cc2ccco2)C(=O)c2ccccc21,3,0,38,i,28
Cc1ccc(NC(=O)CN2C(=O)N/C(=C/c3ccco3)C2=O)cc1,14,2,90*,+,19
CCC(C)[C@H](NC(=O)C1CC(=O)N(c2ccc3c(c2)OCO3)C1)C(=O)NC1CCCCC1 (stereo not given in full),5,x,u,u,49*
COc1ccc(C)cc1S(=O)(=O)N(CC(=O)Nc1cc([N+](=O)[O-])ccc1C)c1ccc(C)c(C)c1,3,-3,+,+,-2
N=C1/C(=C\c2ccc(-c3ccc(C(=O)O)cc3)o2)C(=O)N=C2SC=C(c3ccccc3)N12,4,-8,70*,i,-109
COC(=O)c1cc2c(c3c4cc(OC)ccc4n(S(=O)(=O)c4cccc(C)c4)c13)C(=O)N(Cc1ccc(N(C)C)cc1)C2,4,x,x,x,x
